Consider 1 compound from ChEMBL document CHEMBL1649480, “Farnesol-induced apoptosis in Candida albicans” (2009).

Assay [1] concerns Candida albicans. Put plainly: Induction of apoptosis in Candida albicans SC5314 assessed as activation of caspase activity at 100 uM after 3 hrs by Fluorescence analysis. It counts as functional. The method in brief: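 SC5314 grown overnight at 30°C (120 rpm) in yeast nitrogen base pH 7.0 with 50 mM glucose, PBS-washed, set to OD600 0.1, then exposed to farnesol (40, 100, 200 μM; methanol diluent). Active caspases detected in situ with a FLICA kit per the manufacturer; green cells imaged by confocal microscopy (Cy2/Cy3). Controls: methanol vehicle and hydrogen peroxide. Done on three or more occasions.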

In assay [2] the test system is Candida albicans. Put plainly: Increase in MCA1 expression in Candida albicans SC5314 at 100 uM after 4 hrs by quantitative PCR analysis. In kind it is functional, organism-based. The method in brief: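 Log-phase SC5314 exposed 4 h to farnesol (methanol vehicle control). cDNA diluted 1:20 and run in SYBR green real-time PCR: 15 min 95°C, then 35 cycles of 95°C 1 min, 58°C 30 s, 72°C 30 s, with a melt curve check. MCA1 level was calculated by 2^−ΔΔCT against ACT1 and RPP2B reference genes.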

Assay [3] has as its system Candida albicans. Put plainly: Increase in MCA1 expression in Candida albicans SC5314 at 5 mM after 4 hrs by quantitative PCR analysis.
Assay [4] relates to Candida albicans. Put plainly: Downregulation of Heat shock protein 60 expression in Candida albicans SC5314 at 200 uM after 24 hrs by MALDI-TOF MS. It counts as functional, organism-based. The method in brief:
(§1)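 Overnight YNB-glucose SC5314 culture, PBS-washed, adjusted to OD600 0.1 and treated 24 h with 40 or 200 μM farnesol (methanol in controls). Proteomes were compared with untreated cells by 2D SDS-PAGE and MALDI-TOF MS, searched against NCBI nonredundant database. Spots were counted as changed at ≥1.5-fold in three independent experiments.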

In assay [5] the test system is Candida albicans. Put plainly: Downregulation of S-adenosylmethionine synthase expression in Candida albicans SC5314 at 200 uM after 24 hrs by MALDI-TOF MS. In kind it is functional, organism-based. The method in brief:
as §1

Assay [6] concerns Candida albicans. Put plainly: Induction of ROS accumulation in mitochondria of Candida albicans SC5314 after 3 hrs by Fluorescence analysis. In kind it is functional, organism-based. The method in brief:
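Cells were exposed 3 h to 40, 100 or 200 μM farnesol, with methanol control and H2O2 positive control. Washed cells were stained 30 min in the dark with a mix of dichlorodihydrofluorescein diacetate, propidium iodide and calcofluor white, then washed and viewed by confocal microscopy. % green (ROS) cells of all cells was scored, with red (necrotic) cells scored separately.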

Assay [7] relates to Candida albicans. Put plainly: Induction of apoptosis in Candida albicans SC5314 assessed as cell death level at 100 uM after 3 hrs by Fluorescence analysis. It counts as functional. In outline: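 Washed, OD600 0.1 SC5314 cells (overnight culture at 30°C in YNB pH 7.0 with 50 mM glucose) exposed 3 h to farnesol, with methanol vehicle and H2O2 controls. Stained 30 min in the dark with a mix of dichlorodihydrofluorescein diacetate, propidium iodide and calcofluor white, then PBS-washed. Confocal imaging; red propidium iodide-stained cells scored as a percentage of all cells.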

Assay [8] deals with Candida albicans. Put plainly: Downregulation of Phosphoglycerate mutase expression in Candida albicans SC5314 at 40 uM after 24 hrs by MALDI-TOF MS. In kind it is functional, organism-based. In outline: as §1
Assay [9] relates to Candida albicans. Put plainly: Induction of apoptosis in Candida albicans SC5314 assessed as mitochondrial degradation at 200 uM after 3 hrs by Fluorescence analysis. It counts as functional. The method in brief: (§2)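 Farnesol-exposed SC5314 (40, 100, 200 μM; methanol control, H2O2 positive control) stained with a MitoPT mitochondrial permeability transition dye per kit instructions. Cells imaged by confocal microscopy: red mitochondrial aggregates in healthy cells, dispersed green signal in apoptotic cells. Percentage of cells with degradation was recorded.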

Assay [10] has as its system Candida albicans. Put plainly: Upregulation of Phosphoglycerate mutase expression in Candida albicans SC5314 at 200 uM after 24 hrs by MALDI-TOF MS. In kind it is functional, organism-based. The method in brief: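 SC5314 grown overnight at 30°C, 120 rpm, in yeast nitrogen base (pH 7.0) with 50 mM glucose. Cells were washed in PBS and adjusted to OD600 0.1, then treated 24 h with farnesol from a methanol dilution; controls received methanol. Proteomes of treated and untreated cells were compared by 2-D SDS-PAGE and MALDI-TOF MS, with ProFound searches of the NCBI nonredundant database. Spots changed at least 1.5-fold in three independent experiments were counted.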

Assay [11] has as its system Candida albicans. Put plainly: Increase in MCA1 expression in Candida albicans SC5314 at 2.5 mM after 4 hrs by quantitative PCR analysis.
The test system of assay [12] is Candida albicans. Put plainly: Downregulation of NADH:quinone oxidoreductase expression in Candida albicans SC5314 at 200 uM after 24 hrs by MALDI-TOF MS. It counts as functional, organism-based. The method in brief:
as §1

The subject of assay [13] is Candida albicans. Put plainly: Upregulation of Alanine/arginine aminopeptidase expression in Candida albicans SC5314 at 40 uM after 24 hrs by MALDI-TOF MS. It counts as functional, organism-based. The method in brief:
as §1

Assay [14] concerns Candida albicans. Put plainly: Upregulation of Acetyl-CoA hydrolase/transferase expression in Candida albicans SC5314 at 200 uM after 24 hrs by MALDI-TOF MS. In kind it is functional, organism-based. The method in brief:
as §1

Assay [15] concerns Candida albicans. Put plainly: Induction of apoptosis in Candida albicans SC5314 assessed as mitochondrial degradation at 100 uM after 3 hrs by Fluorescence analysis. It counts as functional. The method in brief:
as §2

The source made the active and inactive calls. No cut-off for these calls is given here.

For the compound `CC(C)=CCC/C(C)=C/CC/C(C)=C/CO` [FARNESOL], the Activity in [1] amounted to 13%; in [7] it was 20%; in assay [9] it was 95%; in [15], 93%. In addition, the outcome in assay [2] was inactive. The outcome in assay [3], in assay [4], in assay [5], in [6], in [8] and in assay [10] was Active. In addition, the outcome in [11], in assay [12], in assay [13] and in assay [14] was Active.
